Assay [1] addresses T1, Beta-adrenergic receptor kinase 1 (Bos taurus, UniProt P21146).
T1 sequence (P21146 whole entry): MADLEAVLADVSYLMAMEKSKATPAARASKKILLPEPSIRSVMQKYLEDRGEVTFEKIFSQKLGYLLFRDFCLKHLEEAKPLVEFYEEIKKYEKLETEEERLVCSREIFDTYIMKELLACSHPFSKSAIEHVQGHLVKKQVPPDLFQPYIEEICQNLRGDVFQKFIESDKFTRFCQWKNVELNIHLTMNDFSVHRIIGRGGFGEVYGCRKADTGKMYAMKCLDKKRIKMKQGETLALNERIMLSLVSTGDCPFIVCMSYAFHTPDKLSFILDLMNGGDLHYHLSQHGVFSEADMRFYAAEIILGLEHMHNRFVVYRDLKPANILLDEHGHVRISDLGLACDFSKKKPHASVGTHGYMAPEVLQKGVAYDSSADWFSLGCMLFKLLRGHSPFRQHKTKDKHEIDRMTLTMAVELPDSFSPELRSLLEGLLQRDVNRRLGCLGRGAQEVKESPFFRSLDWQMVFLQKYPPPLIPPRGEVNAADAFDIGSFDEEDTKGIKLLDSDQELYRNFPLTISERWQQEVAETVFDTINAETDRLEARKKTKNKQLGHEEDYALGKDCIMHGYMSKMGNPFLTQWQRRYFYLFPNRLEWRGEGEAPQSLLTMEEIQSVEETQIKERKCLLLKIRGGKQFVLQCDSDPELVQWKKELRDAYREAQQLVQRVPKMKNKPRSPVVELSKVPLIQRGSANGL
The experiment in a line: Inhibition of bovine GRK2 using tubulin as substrate measured after 4 hrs by [gamma-32P]-ATP assay. A digest of the protocol: (§1)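 Radiometric kinase assay using tubulin as phosphoacceptor and [γ-32P]ATP. Inhibitor was preincubated with the kinase for the stated time (here 4 h) before the reaction. IC50 came from dose–response curves. Most runs were three independent experiments in duplicate; some GRK5/GRK6 4 h runs were done twice in duplicate.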

Assay [2] in a line: Inhibition of bovine GRK6 using tubulin as substrate measured after 4 hrs by [gamma-32P]-ATP assay. Also on record: species or system Bos taurus. An outline of the steps:
as §1

In assay [3] the target is T2, G protein-coupled receptor kinase 5 (Homo sapiens, UniProt P34947). The experiment in a line: Inhibition of human GRK5 using tubulin as substrate measured after 4 hrs by [gamma-32P]-ATP assay.
The target of assay [4] is G protein-coupled receptor kinase 5 (Bos taurus, UniProt P43249, C474S). The experiment in a line: Inhibition of bovine GRK5 C474S mutant using tubulin as substrate measured after 4 hrs by [gamma-32P]-ATP assay.
For assay [5], the target named is T3, Rhodopsin kinase GRK1 (Bos taurus, UniProt P28327).
T3 sequence (P28327 whole entry): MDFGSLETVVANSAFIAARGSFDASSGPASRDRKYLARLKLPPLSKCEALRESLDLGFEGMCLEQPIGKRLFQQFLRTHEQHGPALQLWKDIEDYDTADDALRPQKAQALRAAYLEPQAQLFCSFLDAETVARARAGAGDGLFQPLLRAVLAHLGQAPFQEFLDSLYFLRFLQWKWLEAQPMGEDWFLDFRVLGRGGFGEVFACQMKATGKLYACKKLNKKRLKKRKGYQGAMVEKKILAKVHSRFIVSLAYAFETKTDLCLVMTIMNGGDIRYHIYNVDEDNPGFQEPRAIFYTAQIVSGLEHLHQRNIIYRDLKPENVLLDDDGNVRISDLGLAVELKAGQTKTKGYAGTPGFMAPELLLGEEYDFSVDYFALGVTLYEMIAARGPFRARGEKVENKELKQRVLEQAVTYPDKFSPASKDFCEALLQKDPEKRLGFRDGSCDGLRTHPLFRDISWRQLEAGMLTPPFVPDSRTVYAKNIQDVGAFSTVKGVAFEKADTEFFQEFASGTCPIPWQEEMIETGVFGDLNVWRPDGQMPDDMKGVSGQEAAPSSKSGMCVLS
Put plainly: Displacement of BODIPY TR-ADP from bovine GRK1 (1 to 535 residues) preincubated for 10 mins followed by compound addition and measured after 10 to 15 mins by fluorescence polarization displacement assay. (In fluorescence polarisation assays a small probe gives low polarisation when free and higher when bound to something large.)

The target in assay [6] is T2, G protein-coupled receptor kinase 5. The experiment in a line: Displacement of BODIPY TR-ADP from GRK5 (unknown origin) preincubated for 10 mins followed by compound addition and measured after 10 to 15 mins by fluorescence polarization displacement assay.
The nature of assay [7]: Selectivity index, ratio of IC50 for bovine GRK2 to IC50 for human GRK5. A digest of the protocol:
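Selectivity is the GRK2 IC50 divided by the GRK5 IC50. Both values come from the tubulin/[γ-32P]ATP radiometric assay. The GRK5 value used is from the longest inhibitor preincubation tested.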

For assay [8], the target named is T3, Rhodopsin kinase GRK1. Put plainly: Inhibition of bovine GRK1 using tubulin as substrate measured after 4 hrs by [gamma-32P]-ATP assay. An outline of the steps: as §1

The structures appear in SMILES notation.

T2 sequence (P34947 whole entry): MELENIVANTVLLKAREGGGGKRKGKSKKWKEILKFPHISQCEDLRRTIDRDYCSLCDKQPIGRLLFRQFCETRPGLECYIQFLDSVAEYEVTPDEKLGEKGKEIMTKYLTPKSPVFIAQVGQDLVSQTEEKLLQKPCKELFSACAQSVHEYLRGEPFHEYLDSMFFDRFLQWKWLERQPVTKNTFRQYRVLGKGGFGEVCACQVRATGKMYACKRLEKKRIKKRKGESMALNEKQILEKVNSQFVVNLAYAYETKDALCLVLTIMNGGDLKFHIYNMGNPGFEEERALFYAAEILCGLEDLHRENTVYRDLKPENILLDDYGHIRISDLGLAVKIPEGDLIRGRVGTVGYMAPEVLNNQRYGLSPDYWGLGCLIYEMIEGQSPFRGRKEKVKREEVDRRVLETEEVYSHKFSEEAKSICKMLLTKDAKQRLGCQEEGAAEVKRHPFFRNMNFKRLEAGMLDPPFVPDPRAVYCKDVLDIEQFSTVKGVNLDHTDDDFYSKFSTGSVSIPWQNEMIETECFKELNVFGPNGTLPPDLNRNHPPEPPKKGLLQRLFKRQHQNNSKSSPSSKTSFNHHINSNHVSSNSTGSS
G protein-coupled receptor kinase 5 (Bos taurus, UniProt P43249, C474S), sequence (P43249 whole entry C474S): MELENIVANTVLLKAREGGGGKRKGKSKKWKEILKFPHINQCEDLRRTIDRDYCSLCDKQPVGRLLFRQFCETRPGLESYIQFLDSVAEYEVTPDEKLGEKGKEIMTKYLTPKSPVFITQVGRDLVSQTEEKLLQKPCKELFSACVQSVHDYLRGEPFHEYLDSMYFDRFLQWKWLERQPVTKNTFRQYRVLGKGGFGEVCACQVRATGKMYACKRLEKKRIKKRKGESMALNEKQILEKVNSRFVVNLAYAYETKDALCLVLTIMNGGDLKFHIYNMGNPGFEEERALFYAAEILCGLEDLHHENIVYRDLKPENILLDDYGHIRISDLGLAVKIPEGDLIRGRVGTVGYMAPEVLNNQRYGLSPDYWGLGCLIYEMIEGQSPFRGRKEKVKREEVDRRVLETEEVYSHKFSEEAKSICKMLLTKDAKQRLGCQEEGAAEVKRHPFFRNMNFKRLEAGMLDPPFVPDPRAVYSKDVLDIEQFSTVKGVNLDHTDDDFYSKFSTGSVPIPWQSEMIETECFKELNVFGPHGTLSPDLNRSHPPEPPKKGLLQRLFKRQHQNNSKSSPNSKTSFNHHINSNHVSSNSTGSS

As for `C=CS(=O)(=O)NCc1ccc(Nc2nc(Nc3ccccc3C(=O)NC)c3cc[nH]c3n2)c(OC)c1`, the IC50 (commonly the midpoint of a concentration-inhibition curve) in assay [1] was over 100 µM; in assay [2] it was 7.7 µM.

Take `CNC(=O)c1ccccc1Nc1nc(Nc2ccc(CNC(=O)/C=C/CN(C)C)cc2OC)nc2[nH]ccc12`: the IC50 in assay [1] and in assay [2] was over 100 µM throughout.

As for `CCC(=O)NCc1ccc(Nc2nc(Nc3ccccc3C(=O)NC)c3cc[nH]c3n2)c(OC)c1`, the IC50 in assay [3] is over 100 µM; in assay [1] it was over 100 µM; in assay [2] it was over 100 µM; in assay [4] it was 100 µM.

Regarding `CCCN1CCC(c2ccc(Nc3nc(Nc4cc(F)ccc4C(N)=O)c4cc[nH]c4n3)c(OC)c2)CC1` [GSK-1326255A], the IC50 in assay [5] was over 100 µM; in assay [6], 2.5 µM.

For the compound `C=CS(=O)(=O)NCc1ccc(OC)c(Nc2nc(Nc3ccccc3C(=O)NC)c3cc[nH]c3n2)c1`, the values for the IC50 in assay [3], in assay [1] and in assay [2] were 7.1 µM, over 100 µM and 2.5 µM, respectively. Besides, the Ratio IC50 in assay [7] was over 14.

With `COc1cc(NC(=O)/C=C/CN(C)C)ccc1Nc1nc(Nc2ccccc2C(N)=O)c2cc[nH]c2n1`, the IC50 in assay [8] came out at 0.76 µM; in assay [1] it was 0.68 µM.

On to `CCC(=O)Nc1ccc(OC)c(Nc2nc(Nc3ccccc3C(N)=O)c3cc[nH]c3n2)c1`, for which, in assay [2], the IC50 was over 100 µM.

Regarding `CCC(=O)NCc1ccc(OC)c(Nc2nc(Nc3ccccc3C(=O)NC)c3cc[nH]c3n2)c1`, the figures for the IC50 in assay [3], in assay [1] and in assay [2] were over 100 µM, 2.9 µM and over 100 µM, respectively. Moreover, the Ratio IC50 in assay [7] was under 0.01.

Regarding `C=CC(=O)NCc1ccc(Nc2nc(Nc3ccccc3C(=O)NC)c3cc[nH]c3n2)c(OC)c1`, the IC50 in assay [1] and in assay [2] was over 100 µM each time.

The compound `CCCN1CCC(Oc2cc(Nc3nc(Nc4cccc(F)c4C(N)=O)c4cc[nH]c4n3)c(OC)cc2Cl)CC1` [GSK-1713088A] yielded an IC50 in assay [6] of 3.2 µM. That is a single-digit micromolar value.

`C=CC(=O)Nc1ccc(Nc2nc(Nc3ccccc3C(N)=O)c3cc[nH]c3n2)c(OC)c1` showed an IC50 in assay [2] of 0.41 µM.

For `CNC(=O)c1ccccc1Nc1nc(Nc2cc(CNC(=O)/C=C/CN(C)C)ccc2OC)nc2[nH]ccc12`, the IC50 turned out to be 4.8 µM in assay [3], 2.1 µM in assay [1] and 2.6 µM in assay [2]. The Ratio IC50 in assay [7] stood at 0.4.

Consider `C=CC(=O)NCc1ccc(OC)c(Nc2nc(Nc3ccccc3C(=O)NC)c3cc[nH]c3n2)c1`, for which the 50% inhibitory concentration (IC50) in assay [1] came out at 3.2 µM; in assay [2] it was 18 µM.

As to `COc1ccc(NC(=O)/C=C/CN(C)C)cc1Nc1nc(Nc2ccccc2C(N)=O)c2cc[nH]c2n1`, the figures for the IC50 in assay [8] and in assay [1] were 2.1 µM and 2.7 µM, respectively.

Take `CC#CC(=O)NCc1ccc(OC)c(Nc2nc(Nc3ccccc3C(=O)NC)c3cc[nH]c3n2)c1`: the half-maximal inhibitory concentration (IC50) in assay [3], in assay [1] and in assay [2] was over 100 µM throughout.

Regarding `COc1cc2c(cc1Nc1nc(Nc3ccsc3C(N)=O)c3cc[nH]c3n1)N(C(=O)CN(C)C)CCC2(C)C` [GSK-2163632A], the IC50 in assay [5] turned out to be 0.13 µM; in assay [6], 3.2 µM.

`CC#CC(=O)NCc1ccc(Nc2nc(Nc3ccccc3C(=O)NC)c3cc[nH]c3n2)c(OC)c1`: the IC50 in assay [1] and in assay [2] was over 100 µM each time.

The values above are taken from ChEMBL document CHEMBL4406919, “Structure-Based Design of Selective, Covalent G Protein-Coupled Receptor Kinase 5 Inhibitors” (ACS Med Chem Lett, 2019).
